Measured values as given in ChEMBL document CHEMBL1125226, “Antineoplastic activity of didemnin congeners: nordidemnin and modified chain analogues” (1991).

What was measured:
Format in all cases: functional, Mus musculus
[1] = tested on: L1210; assay: Antitumor activity against L1210 Lymphoid Leukemia from CDF1 female mice evaluated as the number of survivors on day 5 at a dose of 0.25 mg/kg/day
Outline: (§1)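 L1210 leukemia, 10⁵ cells ip on day 0 into CDF1 female mice (BALB/c ♀ × DBA/2 ♂). Drug in 2% methanol given ip on days 1, 5 and 9, 10 mice per group. Survivors and body weight recorded on days 1 and 5, with toxicity as survivors on day 5. Deaths followed for 30 days. T/C = treated/control median survival time, significant at ≥125%.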

[2] = tested on: P388; assay: Antitumor activity against P388 Leukemia from CDF1 female mice evaluated as Median survival time of treated mice at a dose of 0.12 mg/kg/day
Outline: (§2)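 CDF1 female mice (BALB/c ♀ × DBA/2 ♂) given 10⁶ P388 cells ip on day 0. Drug in 2% methanol given ip on days 1, 5 and 9, 10 mice per group and more controls. Toxicity is survivors on day 5, with weight change between days 1 and 5. Mortality followed 30 days. T/C% is treated over control median survival (NCI method), significant at ≥125%.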

[3] = tested on: P388; assay: Median survival time of treated mice at a dose of 1 mg/kg/day
[4] = tested on: P388; assay: Antitumor activity against P388 Leukemia from CDF1 female mice evaluated as the number of survivors on day 5 at a dose of 0.75 mg/kg/day
Outline: (§3)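 CDF1 female mice (BALB/c × DBA/2) inoculated ip with 10⁶ P388 cells on day 0. Drug given ip in 2% methanol on days 1, 5 and 9. Ten mice per dose group, with a larger control group. Body weight and survival were recorded on days 1 and 5, with toxicity taken as survivors on day 5. Mortality was followed for 30 days to give median survival time.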

[5] = tested on: P388; assay: Antitumor activity against P388 Leukemia from CDF1 female mice evaluated as Median survival time of treated mice at a dose of 0.06 mg/kg/day; outline: as §2
[6] = tested on: B16; assay: Antitumor activity against B16 melanoma from B6 D2 F1 female mice evaluated as Median survival time of treated mice at a dose of 0.50 mg/kg/day
Outline: (§4)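 B6D2F1 female mice (C57BL/6 ♀ × DBA/2 ♂) implanted ip on day 0 with 0.5 mL of B16 tumor suspension (1 g homogenized in 9 mL 0.9% saline). Dosing ip on days 1, 5 and 9. Day-5 survivors give toxicity. Median survival of treated vs control mice gives T/C%, with ≥125% significant.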

[7] = tested on: B16; assay: Antitumor activity against B16 melanoma from B6 D2 F1 female mice evaluated as the number of survivors on day 5 at a dose of 0.06 mg/kg/day (repeated ip injections, day 1-9); conditions: route intraperitoneal
Outline: (§5)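 B16 melanoma homogenate (1 g tumor in 9 mL 0.9% saline), 0.5 mL implanted ip on day 0 in B6D2F1 female mice (C57BL/6 ♀ × DBA/2 ♂). Treatment ip once daily from day 1 to day 9. Toxicity scored as survivors on day 5. Median survival recorded and T/C computed as treated/control median survival, ≥125% significant.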

[8] = tested on: B16; assay: Antitumor activity against B16 melanoma from B6 D2 F1 female mice(T/C) was evaluated from the median survival time of treated mice (T) over that of control mice (C) at a dose of 1 mg/kg/day; outline: as §4
[9] = tested on: B16; assay: Antitumor activity against B16 melanoma from B6 D2 F1 female mice(T/C) was evaluated from the median survival time of treated mice (T) over that of control mice (C) at a dose of 0.50 mg/kg/day; outline: as §4
[10] = tested on: P388; assay: Average weight change of animals between day 1 and day 5 after tumor implementation at a dose of 0.75 mg/kg/day
Outline: (§6)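 P388 leukemia: CDF1 female mice were inoculated ip with 10⁶ cells on day 0. Treatment in 2% methanol was given ip on days 1, 5 and 9, with 10 mice per group and a larger control group. Body weight was recorded on days 1 and 5 post-implant, and the average change was reported.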

[11] = tested on: B16; assay: Antitumor activity against B16 melanoma from B6 D2 F1 female mice evaluated as the number of survivors on day 5 at a dose of 1 mg/kg/day; outline: as §4
[12] = tested on: L1210; assay: Antitumor activity against L1210 Lymphoid Leukemia from CDF1 female mice as Median survival time of treated mice at a dose of 0.50 mg/kg/day; outline: as §1
[13] = tested on: L1210; assay: Antitumor activity against L1210 Lymphoid Leukemia from CDF1 female mice as average weight change of animals between day 1 and day 5 after tumor implementation at a dose of 1.0 mg/kg/day
Outline: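 CDF1 female mice (BALB/c × DBA/2) received 10⁵ L1210 cells ip on day 0. Drug was dissolved in 2% methanol and given ip on days 1, 5 and 9, to 10 mice per group. Weights were taken on days 1 and 5, and the mean change was reported.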

[14] = tested on: P388; assay: Average weight change of animals between day 1 and day 5 after tumor implementation at a dose of 0.06 mg/kg/day; outline: as §6
[15] = tested on: B16; assay: Antitumor activity against B16 melanoma from B6 D2 F1 female mice as average weight change of animals between day 1 and day 5 after tumor implementation at a dose of 0.25 mg/kg/day (repeated ip injections, day 1-9); conditions: route intraperitoneal
Outline: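 B6D2F1 female mice (C57BL/6 × DBA/2) were implanted ip on day 0 with 0.5 mL of B16 suspension (1 g tumor homogenized in 9 mL 0.9% saline). Ip treatment was given once daily, day 1 to day 9. Body weight was recorded on days 1 and 5 after implantation, and the mean change per group was reported.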

[16] = tested on: P388; assay: Antitumor activity against P388 Leukemia from CDF1 female mice evaluated as Median survival time of treated mice at a dose of 0.25 mg/kg/day; outline: as §3
[17] = tested on: B16; assay: Antitumor activity against B16 melanoma from B6 D2 F1 female mice evaluated as Median survival time of treated mice at a dose of 1 mg/kg/day; outline: as §4
[18] = tested on: B16; assay: Antitumor activity against B16 melanoma from B6 D2 F1 female mice as Median survival time of treated mice at a dose of 0.50 mg/kg/day (repeated ip injections, day 1-9); conditions: route intraperitoneal; outline: as §5
[19] = tested on: P388; assay: Average weight change of animals between day 1 and day 5 after tumor implementation at a dose of 0.50 mg/kg/day; outline: as §6
[20] = tested on: P388; assay: Antitumor activity (T/C) was evaluated from the median survival time of treated mice (T) over that of control mice (C) at a dose of 0.25 mg/kg/day; outline: as §2
[21] = tested on: B16; assay: Antitumor activity against B16 melanoma from B6 D2 F1 female mice(T/C) was evaluated from the median survival time of treated mice (T) over that of control mice (C) at a dose of 0.25 mg/kg/day; outline: as §4
[22] = tested on: B16; assay: Antitumor activity against B16 melanoma from B6 D2 F1 female mice evaluated as average weight change of animals between day 1 and day 5 after tumor implementation at a dose of 0.25 mg/kg/day
Outline: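 B16 melanoma in B6D2F1 female mice: 0.5 mL of tumor homogenate (1 g in 9 mL 0.9% saline) was given ip on day 0. Ip dosing was on days 1, 5 and 9. The readout was the average body weight change between day 1 and day 5 after tumor implantation.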

[23] = tested on: L1210; assay: Antitumor activity against L1210 Lymphoid Leukemia from CDF1 female mice as the number of survivors on day 5 at a dose of 1.0 mg/kg/day; outline: as §1
[24] = tested on: B16; assay: Antitumor activity against B16 melanoma from B6 D2 F1 female mice as Median survival time of treated mice at a dose of 0.25 mg/kg/day (repeated ip injections, day 1-9); conditions: route intraperitoneal; outline: as §5

COc1ccc(C[C@H]2C(=O)O[C@H](C)[C@H](NC(=O)[C@@H](CC(C)C)N(C)C(=O)C3CCCN3C(=O)[C@@H](C)O)C(=O)NC(C(C)C)[C@H](O)CC(=O)O[C@@H](C(C)C)C(=O)[C@H](C)C(=O)N[C@@H](CC(C)C)C(=O)N3CCC[C@H]3C(=O)N2C)cc1 (some centres undefined) [NORDIDEMNIN]
Toxicity [1]: 1 | median survival time, days [2]: 14.7 | median survival time, days [3]: 19.9 | Toxicity [4]: 1 | median survival time, days [5]: 13.6 | median survival time, days [6]: 28 | Toxicity [7]: 1 | T/C [8]: 154% | T/C [9]: 147% | Body weight change [10]: -1.7 g | Toxicity [11]: 1 | median survival time, days [12]: 10.7 | Body weight change [13]: -0.5 g | Body weight change [14]: 0.2 g | Body weight change [15]: -2.1 g | median survival time, days [16]: 15.7 | median survival time, days [17]: 29.3 | median survival time, days [18]: 9.9 | Body weight change [19]: -1.2 g | T/C [20]: 142% | T/C [21]: 142% | Body weight change [22]: 0 g | Toxicity [23]: 1 | median survival time, days [24]: 29.8
